This excerpt belongs to a sample that is enriched for hits.
RORA inh = RORA (human) inhibition; CHO-K1 Gal4-RORA LBD luciferase reporter, luminescence; inhibition, % at 10 µM; hit rate 0.43% among 65,000; AID 561; P35398;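 active means inhibition above the mean of all tested compounds plus 3 SD, cut at about 52% in these data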;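 further: 0% = RORA-transfected cells with DMSO and 100% = mock-transfected cells lacking RORA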
Target sequence (P35398 whole entry, looked up, the tested form may be a part): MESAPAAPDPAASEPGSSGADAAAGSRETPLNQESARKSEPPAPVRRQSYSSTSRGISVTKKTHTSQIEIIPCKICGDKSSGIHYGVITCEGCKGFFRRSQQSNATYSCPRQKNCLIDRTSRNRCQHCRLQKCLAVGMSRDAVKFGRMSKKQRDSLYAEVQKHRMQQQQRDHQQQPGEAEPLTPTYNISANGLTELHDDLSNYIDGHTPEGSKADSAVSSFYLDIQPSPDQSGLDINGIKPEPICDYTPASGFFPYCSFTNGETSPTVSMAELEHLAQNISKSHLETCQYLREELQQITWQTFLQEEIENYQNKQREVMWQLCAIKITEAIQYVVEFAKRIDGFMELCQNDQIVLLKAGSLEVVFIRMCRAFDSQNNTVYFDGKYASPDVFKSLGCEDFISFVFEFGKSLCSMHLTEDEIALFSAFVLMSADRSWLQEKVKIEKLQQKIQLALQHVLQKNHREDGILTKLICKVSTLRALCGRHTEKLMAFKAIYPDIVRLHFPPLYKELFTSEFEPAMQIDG
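Material: transiently transfected CHO-K1 cells, Gal4-DBD/human RORA-LBD fusion plus 5xGal4-luciferase reporter; doses: single concentration per compound, 10 µM final; incubation: 20 h at 37 °C; detection: luminescence from basal luciferase reporter expression; read-out: % inhibition of basal luciferase versus +RORA/-RORA DMSO controls; replication: tested once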
* marks the source's active call; other numbers are inactive results.

SMILES	RORA inh
O=C(Nc1ccccc1)Nc1cccc2cccnc12	-86.2
CCOCC(=O)Nc1ccc(S(=O)(=O)Nc2ncccn2)cc1	28.5
Cc1ccc2c(=O)c(CN(C)C3CCN(C)CC3)c(C)[nH]c2c1C	17.8
CS(=O)(=O)N(CC(=O)O)c1cc(Cl)cc(Cl)c1	10.1
CC(=O)CC1OC(=O)C(Br)=C1NCc1ccccc1 (stereo not given)	62.8*
Cc1cc(C(=O)Nc2ccccn2)no1	-8.4
Cc1cc(C(=O)OCC(=O)N2C(C)CCCC2C)c(C)o1 (stereo not given)	3.2
c1ccc2nc(-c3nc4ccccc4[nH]3)ccc2c1	66.5*
C=CCn1c(SCC(=O)Nc2nccs2)nnc1-c1cc2cccc(OC)c2o1	9.6
CC(C)c1ccc(NC(=O)CSc2nc3c(c(=O)[nH]2)CCC3)cc1	2.2
C=CCOC(=O)c1sc(NC(=O)c2ccco2)nc1C	-52.9
CCOc1ncccc1C(=O)OCC(=O)Nc1cc(C(=O)OC)ccc1C(=O)OC	-26.5
Cc1ccc(OCC(=O)N2CCC(N3CCCCCC3)CC2)cc1	-8.4
COc1ccc(N2CCN(Cc3nc4c(c(=O)[nH]c(=O)n4C)n3Cc3cccc(Cl)c3)CC2)cc1	-11.0
Cc1ccc(C)n1/N=C1/NC(=O)CS1	10.5
COc1cc(-c2nnc(COc3ccc4ccccc4c3)o2)cc(OC)c1OC	10.8
O=C(Nc1ccc2c(c1)OCCO2)C1CCN(S(=O)(=O)c2ccc(Br)s2)CC1	-7.4
Cn1c(=O)c2nc(Cl)n(Cc3ccc(Cl)cc3Cl)c2n(C)c1=O	1.4
Cc1ccccc1Cc1c(C)nc2ncnn2c1C	5.4
COc1ccc(N2CCN(CCCNC(=O)CC3Oc4ccc(C)cc4NC3=O)CC2)cc1 (stereo not given)	7.6
O=C1C(=O)N(CCCn2ccnc2)C(c2cccnc2)/C1=C(/O)c1ccccc1 (stereo not given)	-10.3
COc1ccc(CCNC(=O)C2CCCN(S(=O)(=O)c3cccc4nonc34)C2)cc1OC (stereo not given)	2.7
COc1ccc(-c2cc3nc4n(c(=O)c3s2)CCC4)cc1	71.4*
CCCc1cc(=O)[nH]c(Nc2ccc(OC)c(Cl)c2)n1	6.2
COc1cc(-c2nnc(SCC(=O)N(Cc3ccccc3)C(C)(C)C)o2)cc(OC)c1OC	-14.1
SMILES	RORA inh
CCOC(=O)N1CCN(C(=O)c2cccc(-n3c(=S)[nH]c4cc(Cl)ccc4c3=O)c2)CC1	0.4
O=C(Nc1nccs1)c1ccc(NC(=O)c2ccco2)cc1	-53.4
CC(=O)OCCN(CCOC(C)=O)c1c(C)[nH]c(=O)[nH]c1=O	2.7
CCCOc1ccccc1C1CC(=O)Nc2cc3c(cc21)OCCO3 (stereo not given)	59.8*
CCOC(=O)c1cnn(-c2ccccn2)c1N	-53.0
CN(C)c1ccc(NC(=O)c2ccc(COc3cccc(Cl)c3)o2)cc1	-72.6
COc1ccc(S(=O)(=O)Nc2nnc(C(C)(C)C)s2)cc1	-16.8
COc1ccc(C(=O)NCC(C)CN(C)C)cc1 (stereo not given)	-7.1
Clc1ccc(-c2nn3c(Cn4cnc5ccccc54)nnc3s2)c(Cl)c1	1.3
N#C/C(C(=O)c1ccccc1)=C1/SC=C(N)N1c1ccccc1	-31.3
Cc1nnc(SCC(=O)NCCc2ccccc2)[nH]c1=O	7.1
COc1ccc2cc3c(N)c(C(=O)N4CCCC4)sc3nc2c1	7.9
O=C(CSc1nnc(-c2cccnc2)n1-c1ccccc1)Nc1ccc2c(c1)OCO2	-10.5
Cc1ccc(CC(CC(=O)O)C(=O)NC2CCCCC2)cc1 (stereo not given)	10.8
Cc1oc(-c2ccc3c(c2)OCCO3)cc1C(=O)O	74.9*
CCOc1ccccc1OCC(=O)Nc1ccc(S(=O)(=O)N(C)C)cc1	5.2
O=C(NCCCN1CCOCC1)C1CC(=O)N(C2CCCCC2)C1 (stereo not given)	12.6
CC1CCc2nc(NC(=O)c3ccco3)sc2C1 (stereo not given)	61.5*
CC(C)CCn1nnnc1C(c1ccc(F)cc1)N1CCN(C(=O)c2ccco2)CC1 (stereo not given)	12.5
c1cncc(Oc2cccc(Oc3cccnc3)c2)c1	8.2
COc1ccccc1-c1nn2c(C(F)(F)F)nnc2s1	-0.4
Cc1cnc(-c2nnc(N(C)C(=O)c3cnccn3)s2)cn1	-17.5
Cc1cc(C(F)(F)F)c2c(N)c(C(=O)Nc3cc(C)on3)sc2n1	-7.4
Cc1cc(C)c(-c2cc(C(F)(F)F)no2)c(=O)[nH]1	8.7
CS(=O)c1nc(-c2ccc(Br)cc2)cc(-c2ccccc2)c1C#N (stereo not given)	57.5*
SMILES	RORA inh
COc1cccc(Nc2nc(-c3sc(N)nc3C)cs2)c1	-26.7
Nc1cc(C2CCCC2)nn1-c1ccccc1	-61.6
NC(=O)c1nn(-c2ccccc2)nc1N	18.8
O=C(Nc1ccc(N2CCOCC2)c(Cl)c1)c1ncn[nH]1	-7.6
COc1ccc(OC)c(N(CC(=O)NCCSc2ccccc2)S(C)(=O)=O)c1	-0.4
Cc1cc2c(cc(C(=O)OCC(=O)NCc3cccs3)n2C(C)C)o1	-56.6
CC1(C)CC(=O)C(C=NCC2CCCO2)=C(O)C1 (stereo not given)	0.4
Cc1ccc2oc(Nc3nc(C)cc(C)n3)nc2c1	-52.2
Cc1oc2cc(O)cc(O)c2c(=O)c1-c1ccc2c(c1)OCCCO2	-58.5
CCCCC(=O)Nc1ccc(NC(=O)c2cccnc2)cn1	-5.9
O=C(NCc1ccco1)c1ccc2nc3sc4c(c3c(=O)n2c1)CCCC4	56.0*
Cc1nc(NC(=O)C2CC3CCCC(C2)C3=O)sc1C (stereo not given)	-62.1
CCOc1ccc(C(=O)N2CCCC2C(=O)O)cc1 (stereo not given)	7.4
c1ccc2nc(-c3nc4ccccc4o3)ccc2c1	58.3*
O=C(C1CCC(=O)N1Cc1ccccc1Cl)N1CCN(c2cccc(Cl)c2)CC1 (stereo not given)	-2.9
CCOc1nc(-c2ccccc2)ccc1-c1noc(COC)n1	-2.8
O=C(NCCCn1ccnc1)c1cc(-c2cccs2)on1	-91.8
N#Cc1c(NC(=O)CSc2ncnc3sccc23)oc(-c2ccco2)c1-c1ccco1	0.2
CC1=C(C(=O)OC(C)(C)C)C(c2ccco2)C(C#N)=C(N)O1 (stereo not given)	-1.7
CCCCS(=O)(=O)/C=C\C=C/S(=O)(=O)CCCC	91.2*
CC1CCCCC1NS(=O)(=O)c1ccc(S(=O)(=O)N2CCCC2)cc1 (stereo not given)	18.2
O=C(O)CCc1ccc(-c2cccs2)n1-c1ccc(C(=O)O)cc1	8.6
O=C(Cn1ccc2ccccc2c1=O)N1CCN(Cc2ccc3c(c2)OCO3)CC1	-8.0
Cn1c(NCc2ccccc2)nc2c1c(=O)n(Cc1ccc(Br)cc1)c(=O)n2C	7.4
CCOC(=O)CN1CC23C=CC(O2)C(C(=O)Nc2ccc(F)c(C)c2)C3C1=O (stereo not given)	21.8
SMILES	RORA inh
COC(=O)c1ccc(-c2nc(-c3cccs3)no2)cc1	51.7*
COc1ccccc1-c1cc(C(F)(F)F)nc(S(=O)(=O)CCCC(=O)NC(C)C)n1	57.0*
O=C(CN1C(=O)c2ccccc2S1(=O)=O)NCCC1=CCCCC1	14.8
COc1ccc(CNC(=O)CN(CC2CCCO2)C(=O)CNS(=O)(=O)c2ccc(F)cc2)cc1 (stereo not given)	20.0
Cc1nc2sccn2c1-c1csc(NCc2ccccc2)n1	62.6*
COc1ccc(Cc2nc(-c3cccs3)no2)cc1OC	-9.6
CCCCc1ccc(NC(=O)C2CCN(S(C)(=O)=O)CC2)cc1	5.9
Cc1ccc2[nH]c3c(N4CCN(Cc5ccc6c(c5)OCO6)CC4)ncnc3c2c1	81.6*

Assay outcomes as filed in PubChem.
